Source: ChEMBL document CHEMBL2390929, “New nitric oxide donating 1,2,4-triazole/oxime hybrids: synthesis, investigation of anti-inflammatory, ulceroginic liability and antiproliferative activities” (Bioorg Med Chem, 2013)

Experiments:
[1] = test system: Rattus norvegicus; assay: Gastrointestinal toxicity in albino rat assessed as ulcer index at 0.28 mmol/kg, po (reference value: 0.60 +/- 0.05); type: organism-based; conditions: in vivo
[2] = test system: Rattus norvegicus; assay: Antiinflammatory activity in albino rat assessed as inhibition of carrageenan-induced paw edema at 0.28 mmol/kg, po after 5 hrs relative to control; type: functional
Outline: (§1)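 Adult male albino rats (120–140 g), four per group, fasted 24 h with water allowed. Test agent suspended in 0.5% w/v aqueous CMC and given orally at 0.28 mmol/kg; controls received CMC alone. After 30 min, 0.1 mL fresh 1% carrageenan in saline was injected subplantar into the right hind paw and saline into the left. Paw thickness was measured by Vernier caliper; % inhibition = [(VR−VL)control − (VR−VL)treated]/(VR−VL)control ×100. Mean ± SEM, one-way ANOVA.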

[3] = test system: Rattus norvegicus; assay: Antiinflammatory activity in albino rat assessed as inhibition of carrageenan-induced paw edema at 0.28 mmol/kg, po after 4 hrs relative to control; type: functional; outline: as §1
[4] = test system: Rattus norvegicus; assay: Antiinflammatory activity in albino rat assessed as inhibition of carrageenan-induced paw edema at 0.28 mmol/kg, po after 3 hrs relative to control; type: functional; outline: as §1
[5] = test system: Rattus norvegicus; assay: Antiinflammatory activity in albino rat assessed as inhibition of carrageenan-induced paw edema at 0.28 mmol/kg, po after 2 hrs relative to control; type: functional; outline: as §1
[6] = test system: Rattus norvegicus; assay: Antiinflammatory activity in albino rat assessed as inhibition of carrageenan-induced paw edema at 0.28 mmol/kg, po after 1 hr relative to control; type: functional; outline: as §1
[7] = Induction of nitric oxide release in phosphate buffer at pH 7.4 at 0.1 mM after 6 hrs by Griess method in presence of 0.5 mM of N-acetylcysteine; type: physicochemical; conditions: pH 7.4, 6 h, 100 µM
Outline: (§2)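 Compound in DMF diluted to final 10^-4 M in 1:1 50 mM phosphate buffer pH 7.4/MeOH with 5×10^-4 M N-acetylcysteine, 37 °C. Aliquot mixed with Griess reagent, 10 min at room temperature, A546 read. Nitrite quantified against sodium nitrite standards (10–80 nmol/mL); NO expressed as mol/mol. n = 4 reaction mixtures per compound.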

[8] = Induction of nitric oxide release in phosphate buffer at pH 7.4 at 0.1 mM after 5 hrs by Griess method in presence of 0.5 mM of N-acetylcysteine; type: physicochemical; conditions: pH 7.4, 5 h, 100 µM; outline: as §2
[9] = Induction of nitric oxide release in phosphate buffer at pH 7.4 at 0.1 mM after 4 hrs by Griess method in presence of 0.5 mM of N-acetylcysteine; type: physicochemical; conditions: pH 7.4, 4 h, 100 µM; outline: as §2
[10] = Induction of nitric oxide release in phosphate buffer at pH 7.4 at 0.1 mM after 2 hrs by Griess method in presence of 0.5 mM of N-acetylcysteine; type: physicochemical; conditions: pH 7.4, 2 h, 100 µM; outline: as §2
[11] = Induction of nitric oxide release in phosphate buffer at pH 7.4 at 0.1 mM after 3 hrs by Griess method in presence of 0.5 mM of N-acetylcysteine; type: physicochemical; conditions: pH 7.4, 3 h, 100 µM; outline: as §2
[12] = Induction of nitric oxide release in phosphate buffer at pH 7.4 at 0.1 mM after 1 hr by Griess method in presence of 0.5 mM of N-acetylcysteine; type: physicochemical; conditions: pH 7.4, 1 h, 100 µM; outline: as §2
[13] = test system: Rattus norvegicus; assay: Gastrointestinal toxicity in albino rat assessed as histopathological analysis at 0.28 mmol/kg, po using haematoxylin and eosin staining by light microscopic analysis; type: organism-based; conditions: in vivo
Outline: (§3)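 Adult male albino rats (120–140 g, Minia University), groups of four, fasted 24 h with water allowed. Oral dose 0.28 mmol/kg suspended in 0.5% aqueous CMC; vehicle-only controls. Gastric sections dewaxed, stained with haematoxylin 5–7 min, differentiated in 1% HCl/70% alcohol, counterstained with 1% eosin 10 min. Cleared in xylene, mounted, examined by light microscopy at ×400.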

[14] = test system: Rattus norvegicus; assay: Gastrointestinal toxicity in albino rat assessed as apoptotic glandular epithelial cells at 0.28 mmol/kg, po using haematoxylin and eosin staining by light microscopic analysis; type: organism-based, Epithelial cell; conditions: in vivo; outline: as §3
[15] = test system: Rattus norvegicus; assay: Gastrointestinal toxicity in albino rat assessed as severe atrophic gastritis and gland atrophy at 0.28 mmol/kg, po using haematoxylin and eosin staining by light microscopic analysis; type: organism-based; conditions: in vivo; outline: as §3
[16] = test system: Rattus norvegicus; assay: Gastrointestinal toxicity in albino rat assessed as acute inflammatory cell infiltrating its whole thickness and apparently destroying epithelial lining of gastric pits at 0.28 mmol/kg, po using haematoxylin and eosin staining by light microscopic analysis; type: organism-based, Stomach; conditions: in vivo; outline: as §3
[17] = test system: Rattus norvegicus; assay: Gastrointestinal toxicity in albino rat assessed as acute inflammatory cell infiltrating its whole thickness and apparently destroying surface of epithelium at 0.28 mmol/kg, po using haematoxylin and eosin staining by light microscopic analysis; type: organism-based; conditions: in vivo; outline: as §3
[18] = test system: Rattus norvegicus; assay: Gastrointestinal toxicity in albino rat assessed as capillary vasodilatation associated with accumulation of edema fluid in lamina propria at 0.28 mmol/kg, po using haematoxylin and eosin staining by light microscopic analysis; type: organism-based; conditions: in vivo; outline: as §3
[19] = test system: Rattus norvegicus; assay: Gastrointestinal toxicity in albino rat assessed as decreased in thickness with marked loss of mucosal membrane at areas of ulceration at 0.28 mmol/kg, po using haematoxylin and eosin staining by light microscopic analysis; type: organism-based; conditions: in vivo; outline: as §3

Row | Activity [7] [mol/mol] | Activity [8] [mol/mol] | Activity [9] [mol/mol] | Activity [10] [mol/mol] | Activity [11] [mol/mol] | Activity [12] [mol/mol] | SMILES | UI [1] | inhibition in vivo at 280 µmol/kg [2] [%] | inhibition in vivo at 280 µmol/kg [3] [%] | inhibition in vivo at 280 µmol/kg [4] [%] | inhibition in vivo at 280 µmol/kg [5] [%] | inhibition in vivo at 280 µmol/kg [6] [%] | Activity [13] | Activity [14] | Activity [15] | Activity [16] | Activity [17] | Activity [18] | Activity [19]
1 | – | – | – | – | – | – | C=CCn1c(SCC(=O)c2ccccc2)nnc1-c1ccccc1 | 2.44 | 66 | 66 | 70 | 58 | 43 | – | – | – | – | – | – | –
2 | 0.17 | 0.17 | 0.13 | 0.1 | 0.12 | 0.08 | C=CCn1c(SC/C(=N/O)c2ccccc2)nnc1-c1cc(OC)c(OC)c(OC)c1 | 5.52 | 77 | 73 | 70 | 68 | 61 | – | – | – | – | – | – | –
3 | – | – | – | – | – | – | CCn1c(SCC(=O)c2ccccc2)nnc1-c1cc(OC)c(OC)c(OC)c1 | 3.42 | 59 | 72 | 49 | 41 | 29 | – | – | – | – | – | – | –
4 | – | – | – | – | – | – | C=CCn1c(SCC(=O)c2ccccc2)nnc1-c1ccc(OC)cc1 | 5.34 | 61 | 67 | 63 | 53 | 49 | – | – | – | – | – | – | –
5 | – | – | – | – | – | – | COc1ccc(-c2nnc(SCC(=O)c3ccccc3)n2-c2ccccc2)cc1 | 8.74 | 61 | 68 | 58 | 57 | 52 | – | – | – | – | – | – | –
6 | – | – | – | – | – | – | COc1ccc(-c2nnc(SCC(=O)c3ccccc3)n2-c2ccccc2)cc1OC | 9.41 | 59 | 65 | 59 | 57 | 56 | – | – | – | – | – | – | –
7 | – | – | – | – | – | – | O=C(CSc1nnc(-c2ccccc2)n1-c1ccccc1)c1ccccc1 | 9.58 | 63 | 68 | 64 | 60 | 53 | – | – | – | – | – | – | –
8 | 0.14 | 0.18 | 0.21 | 0.12 | 0.12 | 0.11 | CCn1c(SC/C(=N/O)c2ccccc2)nnc1-c1cc(OC)c(OC)c(OC)c1 | 3.66 | 74 | 79 | 69 | 67 | 63 | – | – | – | – | – | – | –
9 | – | – | – | – | – | – | COc1cc(-c2nnc(SCC(=O)c3ccccc3)n2-c2ccccc2)cc(OC)c1OC | 5.29 | 72 | 73 | 68 | 51 | 44 | – | – | – | – | – | – | –
10 | – | – | – | – | – | – | CCn1c(SCC(=O)c2ccccc2)nnc1-c1ccc(OC)c(OC)c1 | 7.36 | 69 | 73 | 61 | 55 | 42 | Non-toxic | – | – | – | – | – | –
11 | 0.12 | 0.14 | 0.19 | 0.11 | 0.14 | 0.08 | CCn1c(SC/C(=N/O)c2ccccc2)nnc1-c1ccc(OC)cc1 | 2.53 | 71 | 78 | 75 | 72 | 69 | – | – | – | – | – | – | –
12 | – | – | – | – | – | – | CCn1c(SCC(=O)c2ccccc2)nnc1-c1ccc(OC)cc1 | 6.59 | 61 | 70 | 67 | 60 | 53 | – | – | – | – | – | – | –
13 | – | – | – | – | – | – | C=CCn1c(SCC(=O)c2ccccc2)nnc1-c1cc(OC)c(OC)c(OC)c1 | 6.39 | 60 | 66 | 66 | 62 | 49 | – | – | – | – | – | – | –
14 | 0.14 | 0.15 | 0.15 | 0.12 | 0.12 | 0.09 | C=CCn1c(SC/C(=N/O)c2ccccc2)nnc1-c1ccc(OC)cc1 | 1.14 | 57 | 76 | 67 | 66 | 61 | – | – | – | – | – | – | –
15 | – | – | – | – | – | – | COc1ccc2c(c1)c(CC(=O)O)c(C)n2C(=O)c1ccc(Cl)cc1 [INDOMETHACIN] | 63.45 | 87 | 83 | 74 | 67 | 51 | – | Toxic | Toxic | Toxic | Toxic | Toxic | Toxic
16 | 0.17 | 0.22 | 0.16 | 0.1 | 0.13 | 0.06 | C=CCn1c(SC/C(=N\O)c2ccccc2)nnc1-c1ccccc1 | 2.3 | 68 | 77 | 65 | 60 | 58 | – | – | – | – | – | – | –
17 | – | – | – | – | – | – | C=CCn1c(SCC(=O)c2ccccc2)nnc1-c1ccc(OC)c(OC)c1 | 4.26 | 62 | 72 | 64 | 63 | 61 | – | – | – | – | – | – | –
18 | – | – | – | – | – | – | CCn1c(SCC(=O)c2ccccc2)nnc1-c1ccccc1 | 4.49 | 51 | 63 | 61 | 55 | 52 | – | – | – | – | – | – | –
